# UHRF1 MBD2 ctr = UHRF1 methylated DNA binding inhibitors, primary screen, counter-screen for MBD2 inhibitor project, biochemical, TR-FRET, human UHRF1, single concentration | E3 ubiquitin-protein ligase UHRF1 (Homo sapiens), Q96T88 | UHRF1 binding to methylated oligo | inhibition, % at 4.4 µM | 0.75% of 370,000 active; in the data active = inhibition above about 21%;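 note: UHRF1 SRA domain binding a hemimethylated CpG hairpin DNA probe; 0% = median of test compound wells and 100% = reference inhibitor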
# TDP2 absorb = human TDP2 enzyme inhibitors, primary screen, biochemical, epi absorbance, recombinant enzyme. 0.34% of 370,000 active. Tyrosyl-DNA phosphodiesterase 2 (Homo sapiens), O95551. inhibition, % at 12.8 µM. T5PNP hydrolysis, p-nitrophenol absorbance 415 nm;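 active = inhibition above the mean of all tested compounds plus 3 SD, set per campaign, cut at about 25% in these data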;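 note: 0% = DMSO with enzyme and 100% = buffer with substrate but no TDP2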
#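 Test system: human TDP2 enzyme; Input: 120 nM TDP2 per well; Buffer or medium: Mg2+-containing Tris-HCl buffer, pH 7.5; Reagent: 5 mM T5PNP; Dosing: 12.8 µM single point, 1% DMSO; Incubation: reaction 2 h, 37 °C; Detection: p-Nitrophenol epi absorbance; Read-out: % inhibition relative to enzyme-containing and enzyme-free wells; Replicates: single well per compound.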
# MBD2 inh = inhibitors of MBD2 binding to methylated DNA, primary screen, biochemical, TR-FRET, DNA-binding domain, human; Methyl-CpG-binding domain protein 2 (Homo sapiens), Q9UBB5; MBD2 binding to methylated oligonucleotide; inhibition, % at 4.4 µM; 0.31% of 370,000 active; AID 686964, 2013; in the data active = inhibition above about 13%
# Target sequence (Q9UBB5 whole entry, looked up, the tested form may be a part): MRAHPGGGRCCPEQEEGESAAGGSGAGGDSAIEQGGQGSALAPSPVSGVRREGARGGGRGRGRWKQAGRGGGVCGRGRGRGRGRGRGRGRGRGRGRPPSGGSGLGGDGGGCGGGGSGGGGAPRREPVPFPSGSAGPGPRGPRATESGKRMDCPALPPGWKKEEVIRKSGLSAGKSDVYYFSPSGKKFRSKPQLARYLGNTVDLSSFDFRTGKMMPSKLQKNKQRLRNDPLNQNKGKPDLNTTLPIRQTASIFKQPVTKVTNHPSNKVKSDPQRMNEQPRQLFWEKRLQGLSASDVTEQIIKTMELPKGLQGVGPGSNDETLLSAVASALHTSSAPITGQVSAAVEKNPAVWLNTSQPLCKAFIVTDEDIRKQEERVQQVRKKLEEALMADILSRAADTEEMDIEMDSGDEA
# LEDGF integ inh = blockers of LEDGF/p75-dependent integrase strand transfer – biochemical, TR-FRET, high throughput, primary screen; AID 743269, 2014; 0.64% of 370,000 active; inhibition, % at 3.7 µM; TR-FRET IN-LEDGF/p75 DNA integration, Eu/Cy5; HIV-1 integrase (with human LEDGF/p75);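 active = inhibition above the screen-wide mean plus 3 SD, cut at about 13% in these data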;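 note: signal is the Cy5 over europium emission ratio at 671 and 618 nm; 0% = plate median of compound wells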
# IN multimer act = HIV-1 IN multimer formation enhancers, counter-screen for LEDGF/p75 integration inhibitor project, biochemical, TR-FRET | shares compounds with LEDGF integ inh | TR-FRET HIV-1 integrase multimerization | activation, % at 7.7 µM | 17% of 2,000 active; in the data active = activation above about 8.9%
# TRFRET interf = TR-FRET optical interference artefacts, confirmation, artefact control for LEDGF/p75-dependent integration inhibitor project, biochemical, HIV-1 IN multimerization; 2,000 tested, under 10 active; inhibition, % at 7.7 µM; TR-FRET optical interference counterscreen; shares compounds with LEDGF integ inh;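 active = inhibition above the mean over all tested compounds plus 3 SD, which no compound reached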;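 note: 0% = integrase with antibodies and DMSO and 100% = antibodies without integrase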
# LEDGF integ conf = inhibitors of HIV-1 IN-LEDGF/p75 DNA integration, confirmation, biochemical, TR-FRET | shares compounds with LEDGF integ inh | inhibition, % at 3.7 µM | AID 1053136, 2014 | 36% of 2,000 active | TR-FRET LEDGF/p75-dependent HIV-1 integration; in the data active = inhibition above about 14%
# * marks the source's active call; other numbers are inactive results; . = no result shown. The list is not random: actives were taken first. Their share in the collection is about 1.6%.
SMILES,UHRF1 MBD2 ctr,TDP2 absorb,MBD2 inh,LEDGF integ inh,IN multimer act,TRFRET interf,LEDGF integ conf
COC(=O)[C@]12C[C@H](CC(=O)NCC34CC5CC(CC(C5)C3)C4)C(=O)N(Cc3cccc4ccccc34)C1=C[C@H](C(C)(C)C)O[C@@H]2C,-1.2,-2.9,-2.7,-2.7,.,.,.
CN=c1scc(-c2ccccc2F)n1/N=C/c1ccc(O)c(O)c1O,0.2,-17.1,-1.4,21.8*,0.3,-1.5,27.9*
COc1ccc2nc(NC(=S)N(C)C)sc2c1,-4.8,-17.4,-8.2,16.9*,2.4,-12.1,15.9*
Cc1ccc(CN2CCN(C(=O)c3ccncc3)CC2)cc1,1.1,12.7,-2.3,75.5*,0.2,-1.2,4.5
COc1ccc(N2C(=O)CC(N(Cc3ccco3)C(=O)CCC(=O)O)C2=O)cc1 (configuration not stated),-2.0,-5.6,-3.8,-3.1,.,.,.
Cc1ccc(-n2c(Cc3cccs3)nnc2SCC(=O)Nc2cccc3ccccc23)cc1,2.4,-21.6,4.2,3.1,.,.,.
COC(=O)[C@H]1C[C@@]2(c3ccccc3)c3ccccc3N[C@H]2N1,3.8,5.3,-3.5,4.7,.,.,.
Cn1nnc(NC(=O)c2ccc([N+](=O)[O-])cc2Cl)n1,-0.4,10.0,2.5,51.3*,0.9,-3.4,-6.3
CC(C)=CCC/C(C)=C/CC/C(C)=C/CC/C(C)=C/CC1=C(C)C(=O)c2ccccc2C1=O,-0.8,-0.7,2.7,0.0,.,.,.
Cc1nc(C(=O)NCCCO)cc2c1[nH]c1ccccc12,1.5,16.1,0.2,26.9*,-1.6,5.7,-1.2
O=C(O)/C(=C/c1ccco1)NC(=O)c1ccccc1,7.4,4.0,-2.9,26.7*,-1.7,8.4,6.7
CCOC(=O)C1=C(N)n2c(s/c(=C/c3ccco3)c2=O)=C(C(=O)OC)C1c1ccco1 (configuration not stated),19.8,8.2,1.1,48.1*,0.3,-1.4,2.6
CC1(C)C(=O)C2(C(=O)NCc3ccccc3)CCC1C2 (configuration not stated),2.9,5.5,-3.3,-0.2,.,.,.
CCCn1c2ccccc2c2nnc(SCc3[nH]c(=O)[nH]c3C(=O)CCCCC(=O)OCC)nc21,-3.7,2.6,-4.4,29.5*,0.8,-4.2,18.8*
Nc1scc2c(C(=O)N/N=C/c3ccc(Cl)cc3)nn(-c3ccccc3)c(=O)c12,7.2,24.2,-2.5,13.4*,4.2,-15.3,11.2
CC1=NN(c2ccccc2)C(=O)/C1=C/c1cccc(C)c1,15.9,78.7*,7.4,15.9*,0.7,-3.5,1.9
CC1CCCC(C)N1/N=C/c1ccc(O)c(O)c1 (configuration not stated),12.1,-6.3,0.0,19.9*,21.6*,-76.8,52.9*
O=C1CC(NS(=O)(=O)c2ccc3ccccc3c2)CN1c1ccccc1 (configuration not stated),-0.7,15.0,-3.6,55.6*,4.2,-21.0,4.5
COc1ccc(CNc2nc3ccccc3s2)cc1OC,0.7,8.2,-0.1,-3.5,.,.,.
O=C1/C(=C\c2ccco2)NC(=S)N1c1ccccc1,4.0,-3.6,-3.8,15.7*,0.2,-0.9,16.8*
CC(C)[C@H](NC(=O)OC(C)(C)C)C(=O)N1CCC(Oc2cccnc2)CC1,-1.2,0.1,-0.5,5.9,.,.,.
Cc1ccc(-n2ccnc(SCC(=O)NCCc3ccccc3)c2=O)cc1F,-3.6,-10.3,-5.9,17.1*,2.7,-9.8,-9.2
O=[N+]([O-])c1ccccc1NC(=S)N/N=C/c1ccc(O)c(O)c1,10.3,-21.7,-3.3,45.8*,11.3*,-56.7,70.7*
COc1ccc2nc(NCCNC(=S)NCCCN3CCOCC3)c(C#N)cc2c1,0.3,-8.7,-4.8,35.4*,0.8,-3.9,-6.8
Cc1cc(-c2csc(NC(=O)c3ccc(=O)[nH]c3)n2)c(C)n1Cc1ccco1,8.9,-2.9,10.5,62.6*,11.4*,-57.5,42.9*
SMILES,UHRF1 MBD2 ctr,TDP2 absorb,MBD2 inh,LEDGF integ inh,IN multimer act,TRFRET interf,LEDGF integ conf
CC(C)(C)n1nnnc1C(c1ccc(F)cc1)N(Cc1ccc(F)cc1)Cc1ccco1 (configuration not stated),0.5,-0.6,-3.6,3.9,.,.,.
Cc1ccc(S(=O)(=O)Nc2ccc(Br)cc2/C=N/n2cnnc2)cc1,19.4,10.5,8.6,17.2*,-0.1,0.4,27.6*
O=C(CSc1nnc(-c2cnccn2)n1-c1ccccc1)c1ccccc1Br,-1.3,-8.1,-1.7,-1.8,.,.,.
CCN(C(=O)C1CCCN(c2nnc(-n3cccc3)s2)C1)c1ccccc1C (configuration not stated),4.4,-10.8,2.7,1.5,.,.,.
O=C(NCCN1CCCC1)C1CC(=O)N(C2CCCCC2)C1 (configuration not stated),0.0,3.8,-7.6,26.4*,-0.5,2.7,-4.5
CCOC(=O)C1=C(O)/C(=C\c2ccc(CNC(=O)C(=O)Nc3ccccc3)o2)N=C1C,7.4,-0.8,6.1,24.6*,10.3*,-51.7,25.8*
CCN(CC(=O)Nc1c(F)cccc1F)C(=O)C1CC(=O)N(CCc2ccccc2)C1 (configuration not stated),-0.9,13.8,2.0,34.8*,-2.4,12.3,-9.7
C[C@H](CO)N1C[C@H](C)[C@@H](CN(C)S(=O)(=O)c2cccs2)Oc2c(NC(=O)NC3CCCCC3)cccc2C1=O,0.1,-18.4,-6.2,18.1*,0.4,-1.9,0.8
CCN(CC)C(=O)CC[C@@H]1CC[C@]2(CCCN(Cc3ccccn3)C2)O1,-2.7,-2.1,-8.2,6.8,.,.,.
COc1cc(-c2c(C(=O)c3ccccc3)[nH]c(N)c2C(N)=O)ccc1O,1.9,-9.6,5.0,-5.7,.,.,.
COc1cc([N+](=O)[O-])cc(/C=N/NC(=O)C(C)Nc2cccc3ccccc23)c1O (configuration not stated),-5.2,-4.9,1.4,-0.4,.,.,.
COC(=O)\C(C(C)=O)=C(/C=C/C=C/C=C/N(C)C)N(C)C,55.0*,6.0,11.4,55.5*,8.5,-42.6,59.3*
O=[N+]([O-])c1ccc2nc(-c3ccncc3)[nH]c2c1,-6.9,10.3,-6.0,45.7*,-0.7,3.3,3.6

# Screens from PubChem.
